Measured values of several laboratories.
Compare with care: the assays were run in different laboratories.
Cell line: MRC5
Observed: cell growth or viability

Structure (SMILES)	assay	setting	IC50 [µM]
COc1c2c(cc3c1OCO3)[C@]13C=C[C@H](OC)C[C@H]1N(C2)C[C@H]3OC(=O)c1cccc(C)c1	WST-1	–	> 10
CC(=O)O[C@H]1C(=O)[C@@]2(C)[C@H]([C@H](OC(=O)c3ccccc3)[C@]3(O)C[C@H](OC(=O)[C@H](O)[C@@H](NC(=O)c4ccccc4)c4ccccc4)C(C)=C1C3(C)C)[C@]1(OC(C)=O)CO[C@@H]1C[C@@H]2O	SRB	–	0.0141
Oc1ccccc1-c1n[nH]c(-c2ccccc2O)n1	MTT	72 h	> 100
O=C(/C=C/C=C/c1ccc2c(c1)OCO2)N1CCCCC1	SRB	–	136
CC(C)=CCC/C(C)=C/COc1ccc2ccc(=O)oc2c1	MTT	72 h	> 100
CCCCC/C=C/C(=O)CCc1ccc(O)c(OC)c1	SRB	–	18.5
COc1ccc(C(=O)O[C@@H]2CN3Cc4c(cc5c(c4OC)OCO5)[C@@]24C=C[C@H](OC)C[C@@H]34)cc1	WST-1	–	> 10
O=C([O-])c1ccc(-n2nc(-c3ccccc3O)nc2-c2ccccc2[O-])cc1.O=C([O-])c1ccc(-n2nc(-c3ccccc3O)nc2-c2ccccc2[O-])cc1.[Ti+4]	MTT	72 h	25
COc1cc2ccc(=O)oc2cc1OC	MTT	72 h	> 100
COc1cccc(C(=O)O[C@@H]2CN3Cc4c(cc5c(c4OC)OCO5)[C@@]24C=C[C@H](OC)C[C@@H]34)c1	WST-1	–	> 10
